Source: ChEMBL document CHEMBL1155808, “Antitumor activity of bis-indole derivatives” (J Med Chem, 2008)
The source made the active and inactive calls. The rule behind the calls is not given here.

Assays:
[1] = Cytotoxicity against human Non-small cell lung carcinoma cells; format: functional; conditions: for CC50: read-out: pLC50 (the source's name) (converted); for TGI: read-out: pTGI (converted)
Procedure, shortened: (§1)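 NCI 60-cell-line human tumour screen, with subpanels for leukemia, melanoma, lung, colon, kidney, ovary, breast, prostate and CNS. Compounds were dissolved in DMSO and tested at five ten-fold dilutions, highest 10^-4 M (10^-3 M for some). Endpoints were GI50, TGI and LC50, reported as negative log molar. Some compounds were assayed once, others two or three times.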

[2] = Cytotoxicity against human colon cancer cells; format: functional; conditions: Cancer cell lines; for CC50: read-out: pLC50 (the source's name) (converted); for TGI: read-out: pTGI (converted); procedure, shortened: as §1
[3] = Cytotoxicity against human central nervous system cancer cells; format: functional; conditions: Cancer cell lines; for CC50: read-out: pLC50 (the source's name) (converted); for TGI: read-out: pTGI (converted); procedure, shortened: as §1
[4] = Cytotoxicity against human melanoma cells; format: functional; conditions: Melanoma cell; for CC50: read-out: pLC50 (the source's name) (converted)
[5] = Cytotoxicity against human ovarian cancer cells; format: functional; conditions: Cancer cell lines; for CC50: read-out: pLC50 (the source's name) (converted); for TGI: read-out: pTGI (converted)
[6] = Cytotoxicity against human renal cancer cells; format: functional; conditions: Cancer cell lines; for CC50: read-out: pLC50 (the source's name) (converted); for TGI: read-out: pTGI (converted); procedure, shortened: as §1
[7] = Cytotoxicity against human prostate cancer cells; format: functional; conditions: Cancer cell lines; for CC50: read-out: pLC50 (the source's name) (converted); for TGI: read-out: pTGI (converted); procedure, shortened: as §1
[8] = Cytotoxicity against human breast cancer cells; format: functional; conditions: Cancer cell lines; for CC50: read-out: pLC50 (the source's name) (converted); for TGI: read-out: pTGI (converted)
Procedure, shortened: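 MTT cytotoxicity assay in breast cancer cell lines; proliferation expressed as percent growth inhibition relative to vehicle-treated control cells; IC50 reported.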

[9] = Cytotoxicity against human leukemia cells; format: functional; conditions: Leukemia cell; for CC50: read-out: pLC50 (the source's name) (converted); for TGI: read-out: pTGI (converted); procedure, shortened: as §1
[10] = Inhibition of plasma membrane electron transport pathway in mitochondrial gene-knockout human HL60p'0 cells by WST1 reduction assay
Procedure, shortened: (§2)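 Cells at 10^5 per well in 0.1 ml pretreated 30 min with compound in DMSO (<0.1% final), then WST-1/mPMS added (final 500 µM and 20 µM); WST-1 reduction followed in real time at 450 nm; averages ± S.E.M. of four independent experiments.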

[11] = Inhibition of plasma membrane electron transport pathway in human HL60 cells by WST1 reduction assay; format: cell-based; conditions: HL-60; procedure, shortened: as §2
HL-60 = test: Cytotoxicity against human HL60 cells after 48 hrs by MTT assay; format: functional, cell-based; conditions: HL-60, 48 h
[12] = Cytotoxicity against human mitochondrial gene-knockout human HL60p'0 cells after 48 hrs by MTT assay; format: functional, cell-based
B1647 = test: Antiproliferative activity against human B1647 cells after 48 hrs by MTT assay; format: functional, cell-based
HEL = test: Antiproliferative activity against human HEL cells after 48 hrs by MTT assay; format: functional, cell-based
Mo7e = test: Antiproliferative activity against human Mo7e cells after 48 hrs by MTT assay; format: functional, cell-based
[13] = Inhibition of plasma membrane electron transport pathway in human B1647 cells by WST1 reduction assay; format: cell-based; procedure, shortened: as §2
[14] = Inhibition of plasma membrane electron transport pathway in human HEL cells by WST1 reduction assay; format: cell-based; procedure, shortened: as §2
[15] = Inhibition of plasma membrane electron transport pathway in human Mo7e cells by WST1 reduction assay; format: cell-based; procedure, shortened: as §2
Mus musculus [16] = test: Toxicity in ip dosed mouse assessed as maximum tolerated dose after 14 days; format: organism-based; conditions: in vivo, 336 h
Procedure, shortened: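 Mice received a single i.p. injection of 400 mg/kg. If the animal survived 14 days, MTD was 400 mg/kg. If it died, the dose was lowered to 200 mg/kg and then halved repeatedly until a tolerated dose was found, which was taken as the MTD.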

Mus musculus [17] = test: Toxicity in human HL60(TB) cells xenografted mouse assessed as mean net weight loss at 200 mg/kg, ip dosed as Q4Dx3, day 7 schedule measured on day 14; format: organism-based; set-up: dose 200 mg/kg, route intraperitoneal; conditions: in vivo
Mus musculus [18] = test: Toxicity in human HL60(TB) cells xenografted mouse assessed as mean net weight loss at 134 mg/kg, ip dosed as Q4Dx3, day 7 schedule measured on day 14; format: organism-based; set-up: dose 134 mg/kg, route intraperitoneal; conditions: in vivo
Mus musculus [19] = test: Toxicity in human HL60(TB) cells xenografted mouse assessed as mean net weight loss at 90 mg/kg, ip dosed as Q4Dx3, day 7 schedule measured on day 22; format: organism-based; set-up: dose 90 mg/kg, route intraperitoneal; conditions: in vivo
Mus musculus [20] = test: Toxicity in human HL60(TB) cells xenografted mouse assessed as drug induced death at 200 mg/kg, ip dosed as Q4Dx3, day 7 schedule measured on day 14; format: organism-based; set-up: dose 200 mg/kg, route intraperitoneal; conditions: in vivo
Mus musculus [21] = test: Toxicity in human HL60(TB) cells xenografted mouse assessed as drug induced death at 134 mg/kg, ip dosed as Q4Dx3, day 7 schedule measured on day 14; format: organism-based; set-up: dose 134 mg/kg, route intraperitoneal; conditions: in vivo
Mus musculus [22] = test: Toxicity in human HL60(TB) cells xenografted mouse assessed as drug induced death at 90 mg/kg, ip dosed as Q4Dx3, day 7 schedule measured on day 22; format: organism-based; set-up: dose 90 mg/kg, route intraperitoneal; conditions: in vivo
[23] = Antitumor activity against human HL60(TB) cells xenografted in mouse assessed as effect on tumor growth at 200 mg/kg, ip dosed as Q4Dx3, day 7 schedule measured on day 19 relative to control; format: functional, HL-60(TB); conditions: route intraperitoneal
[24] = Antitumor activity against human HL60(TB) cells xenografted in mouse assessed as effect on tumor growth at 134 mg/kg, ip dosed as Q4Dx3, day 7 schedule measured on day 19 relative to control; format: functional, HL-60(TB); conditions: route intraperitoneal
[25] = Antitumor activity against human HL60(TB) cells xenografted in mouse assessed as tumor growth delay at 90 mg/kg, ip dosed as Q4Dx3, day 7 schedule day 7 schedule measured on day 19 relative to control; format: functional, HL-60(TB); conditions: route intraperitoneal
[26] = Antitumor activity against human HL60(TB) cells xenografted in mouse assessed as tumor growth delay at 200 mg/kg, ip dosed as Q4Dx3, day 7 schedule relative to control; format: functional, HL-60(TB); conditions: route intraperitoneal
[27] = Antitumor activity against human HL60(TB) cells xenografted in mouse assessed as tumor growth delay at 134 mg/kg, ip dosed as Q4Dx3, day 7 schedule relative to control; format: functional, HL-60(TB); conditions: route intraperitoneal
[28] = Antitumor activity against human HL60(TB) cells xenografted in mouse assessed as tumor growth delay at 90 mg/kg, ip dosed as Q4Dx3, day 7 schedule relative to control; format: functional, HL-60(TB); conditions: route intraperitoneal
[29] = Antitumor activity against human HL60(TB) cells xenografted in mouse assessed as net log cell kill at 200 mg/kg, ip dosed as Q4Dx3, day 7 schedule relative to control; format: functional, HL-60(TB); conditions: route intraperitoneal
[30] = Antitumor activity against human HL60(TB) cells xenografted in mouse assessed as net log cell kill at 134 mg/kg, ip dosed as Q4Dx3, day 7 schedule relative to control; format: functional, HL-60(TB); conditions: route intraperitoneal
[31] = Antitumor activity against human HL60(TB) cells xenografted in mouse assessed as net log cell kill at 90 mg/kg, ip dosed as Q4Dx3, day 7 schedule relative to control; format: functional, HL-60(TB); conditions: route intraperitoneal

## O=C1Nc2ccc(Cl)cc2/C1=C\c1cccc(/C=C2/C(=O)Nc3ccc(Cl)cc32)n1
[1]
  GI50: 1.74 µM
  CC50: 20 µM
  TGI: 4.37 µM
[2]
  GI50: 0.933 µM
  CC50: 15.1 µM
  TGI: 2.57 µM
[3]
  GI50: 0.891 µM
  CC50: 14.8 µM
  TGI: 2.75 µM
[4]
  GI50: 0.692 µM
  CC50: 7.94 µM
[4]; read-out: pTGI (converted)
  TGI: 1.91 µM
[5]
  GI50: 1.26 µM
  CC50: 17.8 µM
  TGI: 4.17 µM
[6]
  GI50: 1.26 µM
  CC50: 7.59 µM
  TGI: 2.95 µM
[7]
  GI50: 1.51 µM
  CC50: 24.5 µM
  TGI: 6.61 µM
[8]
  GI50: 1.12 µM
  CC50: 22.9 µM
  TGI: 4.17 µM
[9]
  GI50: 0.661 µM
  CC50: 47.9 µM
  TGI: 4.9 µM
[10]
  IC50: > 117 µM
[11]
  IC50: > 117 µM
HL-60
  IC50: 3 µM
[12]
  IC50: 3 µM
B1647
  Activity: Active
HEL
  Activity: Active
Mo7e
  Activity: Active

## COc1ccc2c(c1)/C(=C\c1cccc(/C=C3/C(=O)Nc4ccc(OC)cc43)n1)C(=O)N2
[1]
  GI50: 1.7 µM
  CC50: 43.7 µM
  TGI: 10.7 µM
[2]
  GI50: 0.794 µM
  CC50: 30.9 µM
  TGI: 4.68 µM
[3]
  GI50: 1.62 µM
  CC50: 63.1 µM
  TGI: 12.9 µM
[4]
  GI50: 0.891 µM
  CC50: 13.5 µM
[5]
  GI50: 1.12 µM
  CC50: 46.8 µM
  TGI: 9.33 µM
[6]
  GI50: 1.45 µM
  CC50: 24 µM
  TGI: 4.27 µM
[7]
  GI50: 1.66 µM
  CC50: 69.2 µM
  TGI: 9.33 µM
[8]
  GI50: 1.48 µM
  CC50: 81.3 µM
  TGI: 14.8 µM
[9]
  GI50: 0.617 µM
  CC50: 57.5 µM
  TGI: 3.8 µM
[10]
  IC50: > 117 µM
[11]
  IC50: > 117 µM
[13]
  IC50: 30 µM
[14]
  IC50: 30 µM
[15]
  IC50: 30 µM
B1647
  Activity: Active
HEL
  Activity: Active
Mo7e
  Activity: Active
Mus musculus [16]
  MTD: 400 mg/kg
Mus musculus [17]
  Activity: 10%
Mus musculus [18]
  Activity: 6.4%
Mus musculus [19]
  Activity: 9.1%
Mus musculus [20]
  Activity: Non-toxic
Mus musculus [21]
  Activity: Non-toxic
Mus musculus [22]
  Activity: Non-toxic
[23]
  T/C: 90%
[24]
  T/C: 6.4%
[25]
  T/C: 138%
[26]
  Activity: 48%
[27]
  Activity: -17%
[28]
  Activity: 25%
[29]
  LCK: -0.8
[30]
  LCK: -1.8
[31]
  LCK: -1.1
